Assay results taken from ChEMBL document CHEMBL1132157 (J Med Chem, 1999).

Experiments:
[1] = Ratio of IC50 for human 5-HT1B to human 5-HT1D receptors
[2] = molecular target: T1, 5-hydroxytryptamine receptor 1D (Homo sapiens, UniProt P28221); test: Maximum stimulation of [35S]GTP-gamma-S, binding in CHO cells expressing human 5-HT-1d relative to 5-HT; type: functional, cell-based
How it was run: (§1)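 Membranes from thawed CHO cells with human 5-HT1D, prepared in ice-cold 20 mM Hepes/EDTA at pH 7.4, spun at 40000g. Assay buffer: 100 mM NaCl, 10 mM MgCl2, 0.1% ascorbate, 10 μM pargyline. GDP 100 μM plus drug, 20 min at 30 °C, then ice 15 min. Then 100 pM [35S]GTPγS, 30 min at 30 °C, filtration. Emax is taken as % of maximal 5-HT response; duplicates, 2–5 occasions.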

[3] = molecular target: T2, 5-hydroxytryptamine receptor 1B (Homo sapiens, UniProt P28222); test: Binding affinity at cloned human 5-hydroxytryptamine 1B receptor stably expressed in CHO cells by [3H]5-HT displacement.; type: cell-based
T2 sequence (P28222 whole entry): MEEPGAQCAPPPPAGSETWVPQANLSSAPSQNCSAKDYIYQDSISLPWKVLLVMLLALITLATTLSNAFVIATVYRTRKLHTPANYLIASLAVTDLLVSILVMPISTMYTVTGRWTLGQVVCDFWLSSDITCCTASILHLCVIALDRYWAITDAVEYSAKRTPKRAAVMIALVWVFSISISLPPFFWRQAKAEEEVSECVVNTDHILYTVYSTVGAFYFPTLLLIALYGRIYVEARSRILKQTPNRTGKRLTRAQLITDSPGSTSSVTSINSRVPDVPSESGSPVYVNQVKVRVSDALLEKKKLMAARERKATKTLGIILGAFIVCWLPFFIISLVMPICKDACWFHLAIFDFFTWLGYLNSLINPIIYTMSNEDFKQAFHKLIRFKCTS

[4] = molecular target: T1, 5-hydroxytryptamine receptor 1D; test: Binding affinity at human cloned 5-hydroxytryptamine 1D receptor stably expressed in CHO cells by [3H]5-HT displacement.; type: cell-based
How it was run: (§2)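 Membranes from thawed CHO cells with human 5-HT1B or 5-HT1D, washed in 50 mM Tris-HCl pH 7.7, preincubated 10 min at 37 °C to remove endogenous 5-HT. Buffer holds 0.1% ascorbate, 10 μM pargyline and 4 mM CaCl2. Uses 2.0 nM [3H]5-HT, 30 min at 37 °C; 10 μM 5-HT defines nonspecific binding. Filtration; IC50 by nonlinear regression; duplicates, 2–5 occasions.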

[5] = molecular target: T1, 5-hydroxytryptamine receptor 1D; test: Agonist-induced [35S]- GTPgammaS binding in CHO cells stably transfected with 5-hydroxytryptamine 1D receptor; type: cell-based; how it was run: as §1
[6] = molecular target: T1, 5-hydroxytryptamine receptor 1D; test: Displacement of [3H]5-HT binding to cloned human 5-hydroxytryptamine 1D receptor stably expressed in CHO cells; type: cell-based; how it was run: as §2
[7] = molecular target: T2, 5-hydroxytryptamine receptor 1B; test: Displacement of [3H]5-HT binding to cloned 5-hydroxytryptamine 1B receptor stably expressed in CHO cells; type: cell-based; how it was run: as §2

T1 sequence (P28221 whole entry): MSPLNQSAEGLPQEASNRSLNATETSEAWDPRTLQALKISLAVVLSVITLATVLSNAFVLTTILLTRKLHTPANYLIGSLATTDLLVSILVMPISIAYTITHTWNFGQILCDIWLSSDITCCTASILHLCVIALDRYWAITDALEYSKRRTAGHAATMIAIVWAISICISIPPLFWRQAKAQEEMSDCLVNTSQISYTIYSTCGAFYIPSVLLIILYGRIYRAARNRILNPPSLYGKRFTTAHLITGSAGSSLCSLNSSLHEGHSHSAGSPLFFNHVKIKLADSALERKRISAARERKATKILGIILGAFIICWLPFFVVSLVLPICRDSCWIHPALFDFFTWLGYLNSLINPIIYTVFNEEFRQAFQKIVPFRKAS

Row | Compound | Selectivity [1] | Efficacy [2] [%] | IC50 [3] [nM] | IC50 [4] [nM] | EC50 [5] [nM] | IC50 [6] [nM] | IC50 [7] [nM]
1 | OC[C@@H](NC1CCN(CCCc2c[nH]c3ccc(-n4cnnc4)cc23)CC1)c1ccccc1 | 46 | 67 | 160 | 3.5 | 2.6 | – | –
2 | CN(C1CCN(CCCc2c[nH]c3ccc(-n4cnnc4)cc23)CC1)[C@H](CO)c1ccccc1 | 17 | – | 71 | 4.3 | – | – | –
3 | OC[C@H](Cc1ccccc1)NC1CCN(CCCc2c[nH]c3ccc(-n4cnnc4)cc23)CC1 | 67 | 76 | 140 | 2.1 | 3.6 | – | –
4 | C[C@@H](NC1CCN(CCCc2c[nH]c3ccc(-n4cnnc4)cc23)CC1)[C@H](O)c1ccccc1 | 18 | 76 | 200 | 11 | 15 | – | –
5 | O=S(=O)(NCC1CCN(CCCc2c[nH]c3ccc(-n4cnnc4)cc23)CC1)c1ccccc1 | 10 | 73 | – | – | 12 | 6.2 | 60
6 | CN(Cc1ccoc1)C1CCN(CCCc2c[nH]c3ccc(-n4cnnc4)cc23)CC1 | 25 | 87 | – | – | 8.9 | 8.1 | 200
7 | NC(=O)OC[C@H](NC1CCN(CCCc2c[nH]c3ccc(-n4cnnc4)cc23)CC1)c1ccccc1 | 26 | 73 | 120 | 4.7 | 9.3 | – | –
8 | C[C@H](NC1CCN(CCCc2c[nH]c3ccc(-n4cnnc4)cc23)CC1)c1ccccc1 | 160 | 76 | 95 | 0.6 | 12 | – | –
9 | CC(=O)Nc1ccc(CNC2CCN(CCCc3c[nH]c4ccc(-n5cnnc5)cc34)CC2)cc1 | 15 | 75 | – | – | 5 | 3 | 45
10 | COC[C@H](NC1CCN(CCCc2c[nH]c3ccc(-n4cnnc4)cc23)CC1)c1ccccc1 | 70 | 93 | 210 | 3 | 0.9 | – | –
11 | CC(=O)Nc1ccc(CN(C)CC2CCN(CCCc3c[nH]c4ccc(-n5cnnc5)cc34)CC2)cc1 | 40 | 94 | – | – | 2.8 | 0.6 | 24
12 | CN(Cc1ccsc1)C1CCN(CCCc2c[nH]c3ccc(-n4cnnc4)cc23)CC1 | 23 | 93 | – | – | 4.2 | 1.5 | 35
13 | c1ccc(CNCC2CCN(CCCc3c[nH]c4ccc(-n5cnnc5)cc34)CC2)cc1 | 18 | 101 | – | – | 5.6 | 1.6 | 28
14 | C[C@@H](NC1CCN(CCCc2c[nH]c3ccc(-n4cnnc4)cc23)CC1)C(=O)Nc1ccccc1 | 11 | 61 | 85 | 7.6 | 15 | – | –
15 | OCCC(NC1CCN(CCCc2c[nH]c3ccc(-n4cnnc4)cc23)CC1)c1ccccc1 (stereo not given) | 27 | 100 | 150 | 5.5 | 5.1 | – | –
16 | c1cc(CNC2CCN(CCCc3c[nH]c4ccc(-n5cnnc5)cc34)CC2)ccn1 | 5.8 | 80 | – | – | 13 | 24 | 140
17 | C[C@H](Cc1ccccc1)NC1CCN(CCCc2c[nH]c3ccc(-n4cnnc4)cc23)CC1 | 31 | 71 | 170 | 5.5 | 6.8 | – | –
18 | CC(=O)Nc1ccc([C@@H](C)NC2CCN(CCCc3c[nH]c4ccc(-n5cnnc5)cc34)CC2)cc1 | 12 | – | 350 | 29 | – | – | –
19 | c1ccc(C2CCCCN2C2CCN(CCCc3c[nH]c4ccc(-n5cnnc5)cc34)CC2)cc1 (stereo not given) | 220 | 65 | – | – | 4.7 | 1.9 | 410

Now from value to compound:

Row | Selectivity [1] | Efficacy [2] [%] | IC50 [3] [nM] | IC50 [4] [nM] | EC50 [5] [nM] | IC50 [6] [nM] | IC50 [7] [nM] | Compound
20 | 12 | 74 | 100 | 8.3 | 14 | – | – | OC[C@@H](Cc1ccccc1)NC1CCN(CCCc2c[nH]c3ccc(-n4cnnc4)cc23)CC1
21 | 8.3 | – | 81 | 9.8 | – | – | – | CC#CCN(C)C1CCN(CCCc2c[nH]c3ccc(-n4cnnc4)cc23)CC1
22 | 19 | 59 | 98 | 5.2 | 3.4 | – | – | CC(CO)(NC1CCN(CCCc2c[nH]c3ccc(-n4cnnc4)cc23)CC1)c1ccccc1 (stereo not given)
23 | 5.2 | – | 78 | 15 | – | – | – | CS(=O)(=O)NC[C@H](NC1CCN(CCCc2c[nH]c3ccc(-n4cnnc4)cc23)CC1)c1ccccc1
24 | 57 | 76 | – | – | 32 | 23 | 1300 | OC[C@H](NC1CCN(CCCc2c[nH]c3ccc(Cn4cncn4)cc23)CC1)c1ccccc1
25 | 120 | 99 | 230 | 1.9 | 0.5 | – | – | CC(NC1CCN(CCCc2c[nH]c3ccc(-n4cnnc4)cc23)CC1)c1ccc(F)cc1 (stereo not given)
26 | 18 | – | 210 | 12 | – | – | – | C[C@@H](NC1CCN(CCCc2c[nH]c3ccc(-n4cnnc4)cc23)CC1)[C@@H](O)c1ccccc1
27 | 62 | 72 | – | – | 2.2 | 1.2 | 74 | Oc1nc2ccccc2n1C1CCN(CCCc2c[nH]c3ccc(-n4cnnc4)cc23)CC1
28 | 26 | 76 | – | – | 7.6 | 4.6 | 120 | c1ccc(CNC2CCN(CCCc3c[nH]c4ccc(-n5cnnc5)cc34)CC2)cc1
29 | 26 | 65 | – | – | 6.2 | 4.2 | 110 | C[C@@H](NC1CCN(CCCc2c[nH]c3ccc(-n4ccnc4)cc23)CC1)c1ccccc1
30 | 17 | 65 | – | – | 7.1 | 4.5 | 78 | c1cc(CNC2CCN(CCCc3c[nH]c4ccc(-n5cnnc5)cc34)CC2)co1
31 | 140 | 74 | – | – | 0.8 | 0.7 | 100 | OC[C@H](NC1CCN(CCCc2c[nH]c3ccc(-n4ccnc4)cc23)CC1)c1ccccc1
32 | 53 | 85 | – | – | 1 | 0.9 | 48 | C[C@@H](O)[C@H](NC1CCN(CCCc2c[nH]c3ccc(-n4cnnc4)cc23)CC1)c1ccccc1
33 | 33 | 81 | – | – | 3.5 | 4.3 | 140 | CN(Cc1cccs1)C1CCN(CCCc2c[nH]c3ccc(-n4cnnc4)cc23)CC1
34 | 47 | 82 | 210 | 4.5 | 10 | – | – | CN(C1CCN(CCCc2c[nH]c3ccc(-n4cnnc4)cc23)CC1)[C@@H](CO)c1ccccc1
35 | 32 | 75 | – | – | 13 | 6.6 | 210 | O[C@@H]1Cc2ccccc2[C@H]1NC1CCN(CCCc2c[nH]c3ccc(-n4cnnc4)cc23)CC1
36 | 82 | 115 | – | – | 1.8 | 0.5 | 41 | CC(C)=CCN(C)C1CCN(CCCc2c[nH]c3ccc(-n4cnnc4)cc23)CC1
